Laboratory results as given in ChEMBL document CHEMBL4680084, “New β-Lactam Derivatives Modulate Cell Adhesion and Signaling Mediated by RGD-Binding and Leukocyte Integrins” (J Med Chem, 2016).
Calls of active or inactive are those of the source. The calls are words filed in the database; no cut-off is given here.

Key:
K562 = test: Toxicity in human K562 cells assessed as induction of cell necrosis and/or apoptosis incubated for 3 hrs by annexin V-PE and 7-AAD staining based by flow cytometry; conditions: k562, 3 h
Procedure, shortened: (§1)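 After 3 h incubation, cells resuspended in complete medium and stained with annexin V-PE/7-AAD reagent for 20 min at room temperature in the dark. Flow cytometry sorted cells into viable, early apoptotic and late apoptotic/necrotic populations.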

[1] = molecular target: T1, Integrin alpha-L/beta-2 (LFA-1) (Homo sapiens, UniProt P05107+P20701); test: Agonist activity at alphaLbeta2 in human Jurkat E6.1 cells assessed as increase in cell adhesion to ICAM1 pre-incubated for 30 mins before ICAM1 and further incubated for 30 mins by […]; assay type: cell-based
Procedure, shortened: (§2)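 Jurkat E6.1 cells labelled with CellTracker green CMFDA (12.5 µM, 30 min, 37 °C), washed, then pre-incubated 30 min at 37 °C with compound or methanol. Plated at 500,000/well on VCAM-1 (α4β1) or ICAM-1 (αLβ2) coated wells (5 µg/mL) for 30 min at 37 °C. Cells lysed in 0.5% Triton X-100; fluorescence read Ex485/Em535. Quadruplicate, at least three repeats.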

Integrin alpha-V/beta-3 [2] = molecular target: T2, Integrin alpha-V/beta-3 (Homo sapiens, UniProt P05106+P06756); test: Agonist activity at alphaVbeta3 in human SK-MEL-24 cells assessed as increase in cell adhesion to fibronectin at 10 to 10000 nM pre-incubated for 30 mins before fibronectin and further incubated for 1 hr by nitrophenyl-N-acetyl-beta-D-glucosaminide substrate based chromogenic assay; conditions: filed as agonist, dose 10-10000 nM, time 90.0 min
Procedure, shortened: (§3)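 SK-MEL-24 cells pre-incubated 30 min at room temperature with compound (1×10^-10–1×10^-4 M) or methanol, then plated at 50,000/well on fibronectin (10 µg/mL) coated wells for 1 h at room temperature. Adherent cells quantified by 4-nitrophenyl-N-acetyl-glucosaminide hydrolysis, absorbance 405 nm. Quadruplicate, at least three repeats; IC50/EC50 derived.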

Integrin alpha-5/beta-1 [3] = molecular target: T3, Integrin alpha-5/beta-1 (Homo sapiens, UniProt P05556+P08648); test: Antagonist activity at alpha5beta1 in human K562 cells assessed as reduction in cell adhesion to fibronectin pre-incubated for 30 mins before fibronectin and further incubated for 1 hr by nitrophenyl-N-acetyl-beta-D-glucosaminide substrate based chromogenic assay
Procedure, shortened: (§4)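 Compound or methanol vehicle pre-incubated with cells for 30 min at room temperature. Cells then plated on wells coated overnight at 4 °C with fibronectin 10 µg/mL (SK-MEL-24, K562, HT-29) or fibrinogen 10 µg/mL (MCF7, HEL). Seeding was 50,000 cells/well, or 100000 for HEL. Adhesion ran 1 h at room temperature. Wells washed with 1% BSA/PBS. Adherent cells read by hexosaminidase substrate, absorbance 405 nm. Quadruplicate, at least three repeats.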

SK-MEL-24 = test: Toxicity in human SK-MEL-24 cells assessed as induction of cell necrosis and/or apoptosis incubated for 3 hrs by annexin V-PE and 7-AAD staining based by flow cytometry; conditions: sk-mel-24, 3 h; procedure, shortened: as §1
Integrin alpha-V/beta-6 [4] = molecular target: T4, Integrin alpha-V/beta-6 (Homo sapiens, UniProt P06756+P18564); test: Antagonist activity at alphaVbeta6 in human HT-29 cells assessed as reduction in cell adhesion to fibronectin pre-incubated for 30 mins before fibronectin and further incubated for 1 hr by nitrophenyl-N-acetyl-beta-D-glucosaminide substrate based chromogenic assay
Procedure, shortened: as §4, with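 “BSA/PBS.” for “BSA/PBS. Adherent cells read by hexosaminidase substrate, absorbance 405 nm.”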

Integrin alpha-5/beta-1 [5] = molecular target: T3, Integrin alpha-5/beta-1; test: Agonist activity at alpha5beta1 in human K562 cells assessed as increase in cell adhesion to fibronectin pre-incubated for 30 mins before fibronectin and further incubated for 1 hr by nitrophenyl-N-acetyl-beta-D-glucosaminide substrate based chromogenic assay; procedure, shortened: as §4
Integrin alpha-V/beta-6 [6] = molecular target: T4, Integrin alpha-V/beta-6; test: Agonist activity at alphaVbeta6 in human HT-29 cells assessed as increase in cell adhesion to fibronectin pre-incubated for 30 mins before fibronectin and further incubated for 1 hr by nitrophenyl-N-acetyl-beta-D-glucosaminide substrate based chromogenic assay; procedure, shortened: as §4
Integrin alpha-4/beta-1 [7] = molecular target: T5, Integrin alpha-4/beta-1 (Homo sapiens, UniProt P05556+P13612); test: Antagonist activity at alpha4beta1 in human Jurkat E6.1 cells assessed as reduction in cell adhesion to VCAM1 pre-incubated for 30 mins before VCAM1 and further incubated for 30 mins by […]; assay type: cell-based
Integrin alpha-4/beta-1 [8] = molecular target: T5, Integrin alpha-4/beta-1; test: Agonist activity at alpha4beta1 in human Jurkat E6.1 cells assessed as increase in cell adhesion to VCAM1 pre-incubated for 30 mins before VCAM1 and further incubated for 30 mins by […]; assay type: cell-based; procedure, shortened: as §2
HT-29 = test: Toxicity in human HT-29 cells assessed as induction of cell necrosis and/or apoptosis incubated for 3 hrs by annexin V-PE and 7-AAD staining based by flow cytometry; conditions: ht-29, 3 h; procedure, shortened: as §1
Integrin alpha-V/beta-5 [9] = molecular target: T6, Integrin alpha-V/beta-5 (Homo sapiens, UniProt P06756+P18084); test: Agonist activity at alphaVbeta5 in human MCF7 cells assessed as increase in cell adhesion to fibrinogen pre-incubated for 30 mins before fibrinogen and further incubated for 1 hr by nitrophenyl-N-acetyl-beta-D-glucosaminide substrate based chromogenic assay; procedure, shortened: as §4
[10] = molecular target: T7, Integrin alpha-IIb/beta-3 (Homo sapiens, UniProt P05106+P08514); test: Agonist activity at alpha2bbeta3 in human HEL cells assessed as increase in cell adhesion to fibrinogen pre-incubated for 30 mins before fibrinogen and further incubated for 1 hr by nitrophenyl-N-acetyl-beta-D-glucosaminide substrate based chromogenic assay
Procedure, shortened: as §4, with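 “BSA/PBS.” for “BSA/PBS. Adherent cells read by hexosaminidase substrate, absorbance 405 nm.”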

Integrin alpha-V/beta-3 [11] = molecular target: T2, Integrin alpha-V/beta-3; test: Antagonist activity at alphaVbeta3 in human SK-MEL-24 cells assessed as reduction in cell adhesion to fibronectin at 10 to 10000 nM pre-incubated for 30 mins before fibronectin and further incubated for 1 hr by nitrophenyl-N-acetyl-beta-D-glucosaminide substrate based chromogenic assay; conditions: filed as antagonist, dose 10-10000 nM, time 90.0 min; procedure, shortened: as §3
[12] = molecular target: T7, Integrin alpha-IIb/beta-3; test: Antagonist activity at alpha2bbeta3 in human HEL cells assessed as reduction in cell adhesion to fibrinogen pre-incubated for 30 mins before fibrinogen and further incubated for 1 hr by nitrophenyl-N-acetyl-beta-D-glucosaminide substrate based chromogenic assay
Procedure, shortened: as §4, with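 “BSA/PBS.” for “BSA/PBS. Adherent cells read by hexosaminidase substrate, absorbance 405 nm.”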

Integrin alpha-V/beta-5 [13] = molecular target: T6, Integrin alpha-V/beta-5; test: Antagonist activity at alphaVbeta5 in human MCF7 cells assessed as reduction in cell adhesion to fibrinogen pre-incubated for 30 mins before fibrinogen and further incubated for 1 hr by nitrophenyl-N-acetyl-beta-D-glucosaminide substrate based chromogenic assay
Procedure, shortened: as §4, with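 “BSA/PBS.” for “BSA/PBS. Adherent cells read by hexosaminidase substrate, absorbance 405 nm.”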

HEL = test: Toxicity in human HEL cells assessed as induction of cell necrosis and/or apoptosis incubated for 3 hrs by annexin V-PE and 7-AAD staining based by flow cytometry; procedure, shortened: as §1
MCF7 = test: Toxicity in human MCF7 cells assessed as induction of cell necrosis and/or apoptosis incubated for 3 hrs by annexin V-PE and 7-AAD staining based by flow cytometry; conditions: mcf7, 3 h; procedure, shortened: as §1
[14] = molecular target: T1, Integrin alpha-L/beta-2 (LFA-1); test: Antagonist activity at alphaLbeta2 in human Jurkat E6.1 cells assessed as reduction in cell adhesion to ICAM1 pre-incubated for 30 mins before ICAM1 and further incubated for 30 mins by […]; assay type: cell-based; procedure, shortened: as §2
Integrin alpha-5/beta-1 [15] = molecular target: T3, Integrin alpha-5/beta-1; test: Inhibition of fibronectin binding to alpha5beta1 isolated from human K562 cells incubated for 1 hr by […] competitive solid-phase binding assay; assay type: tissue-based
Procedure, shortened: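 Plates coated overnight at 4 °C in carbonate buffer pH 9.6 with fibronectin 0.5 µg/mL (αvβ3, αvβ6, α5β1), fibrinogen 10 µg/mL (αIIbβ3, αvβ5) or ICAM-1 (αLβ2). Blocked 1 h in buffer containing Ca/Mg/Mn 1 mM each and 1% BSA. Purified integrin (3–10 µg/mL) incubated with compound (10⁻⁴–10⁻¹⁰ M) 1 h at room temperature. Bound integrin detected with primary antibody then AlexaFluor488 secondary, Ex485/Em535. Duplicate, at least three repeats.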

Integrin alpha-4/beta-1 [16] = molecular target: T5, Integrin alpha-4/beta-1; test: Agonist activity at alpha4beta1 in human Jurkat E6.1 cells assessed as increase in cell adhesion to VCAM1 at 2 to 10 ug/ml pre-incubated for 30 mins and further incubated for 30 mins by nitrophenyl-N-acetyl-beta-D-glucosaminide substrate based chromogenic assay; conditions: filed as agonist, dose 2-10 µg/ml, time 60.0 min
Integrin alpha-V/beta-5 [17] = molecular target: T6, Integrin alpha-V/beta-5; test: Inhibition of fibrinogen binding to alphaVbeta5 isolated form human mCf7 cells incubated for 1 hr by […] competitive solid-phase binding assay
Integrin alpha-V/beta-3 [18] = molecular target: T2, Integrin alpha-V/beta-3; test: Agonist activity at alphaVbeta3 in human SK-MEL-24 cells assessed as increase in cell adhesion to fibronectin pre-incubated for 30 mins before fibronectin and further incubated for 1 hr by nitrophenyl-N-acetyl-beta-D-glucosaminide substrate based chromogenic assay; procedure, shortened: as §4
Integrin alpha-V/beta-3 [19] = molecular target: T2, Integrin alpha-V/beta-3; test: Antagonist activity at alphaVbeta3 in human SK-MEL-24 cells assessed as reduction in cell adhesion to fibronectin pre-incubated for 30 mins before fibronectin and further incubated for 1 hr by nitrophenyl-N-acetyl-beta-D-glucosaminide substrate based chromogenic assay
Procedure, shortened: as §4, with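 “BSA/PBS.” for “BSA/PBS. Adherent cells read by hexosaminidase substrate, absorbance 405 nm.”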

Integrin alpha-4/beta-1 [20] = molecular target: T5, Integrin alpha-4/beta-1; test: Inhibition of fibronectin binding to […] isolated from human Jurkat E6.1 cells incubated for 1 hr by scintillation-proximity assay based competitive solid-phase binding assay; assay type: tissue-based
Integrin alpha-4/beta-1 [21] = molecular target: T5, Integrin alpha-4/beta-1; test: Agonist activity at alpha4beta1 in human Jurkat E6.1 cells assessed as increase in HUTS-21 antibody binding by flow cytometry analysis; assay type: cell-based; conditions: filed as agonist
Procedure, shortened: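 Jurkat E6.1 cells at 10⁶/mL in 1% BSA/HBSS incubated 30 min at 37 °C with compound. PE-labelled HUTS-21 mAb then added for 45 min at room temperature. Cells washed, 10,000 analysed by flow cytometry. MFI corrected to isotype control set to 0. Four independent experiments in duplicate.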

Integrin alpha-4/beta-1 [22] = molecular target: T5, Integrin alpha-4/beta-1; test: Agonist activity at alpha4beta1 in human Jurkat E6.1 cells assessed as increase in ERK1/2 phosphorylation at 1 to 100 nM by Western blot analysis; assay type: cell-based; conditions: filed as agonist, dose 1-100 nM
Integrin alpha-V/beta-6 [23] = molecular target: T4, Integrin alpha-V/beta-6; test: Inhibition of fibronectin binding to alphaVbeta6 isolated form human HT-29 cells incubated for 1 hr by […] competitive solid-phase binding assay; assay type: tissue-based
Integrin alpha-V/beta-3 [24] = molecular target: T2, Integrin alpha-V/beta-3; test: Inhibition of fibronectin binding to human recombinant alphaVbeta3 expressed in HEK293 cells incubated for 1 hr by […] competitive solid-phase binding assay; assay type: cell-based

Structure (SMILES) | Activity (K562) | EC50 [1] [µM] | IC50 (Integrin alpha-5/beta-1 [3]) [µM] | Activity (SK-MEL-24) | IC50 (Integrin alpha-V/beta-6 [4]) [µM] | EC50 (Integrin alpha-5/beta-1 [5]) [µM] | EC50 (Integrin alpha-V/beta-6 [6]) [µM] | Activity (HT-29) | EC50 (Integrin alpha-V/beta-5 [9]) [µM] | EC50 [10] [µM] | IC50 [12] [µM] | IC50 (Integrin alpha-V/beta-5 [13]) [µM] | Activity (HEL) | Activity (MCF7) | IC50 [14] [µM] | further results
Cc1ccccc1NC(=O)N1C(=O)C[C@H]1C(=O)NCCC(=O)O | Non-Toxic | > 5 | > 5 | Non-Toxic | > 5 | > 5 | > 5 | Non-Toxic | > 5 | > 5 | > 5 | > 5 | Non-Toxic | Non-Toxic | > 5 | Activity (Integrin alpha-V/beta-3 [2]): Active; IC50 (Integrin alpha-4/beta-1 [7]): > 5 µM; EC50 (Integrin alpha-4/beta-1 [8]): > 5 µM; Activity (Integrin alpha-V/beta-3 [11]): Active
Cc1ccccc1NC(=O)N1C(=O)CC1CC(=O)O (centres undefined) | Non-Toxic | > 5 | > 5 | Non-Toxic | > 5 | > 5 | > 5 | Non-Toxic | > 5 | > 5 | > 5 | > 5 | Non-Toxic | Non-Toxic | > 5 | IC50 (Integrin alpha-5/beta-1 [15]): > 1000 nM; Activity (Integrin alpha-4/beta-1 [16]): Active; IC50 (Integrin alpha-V/beta-5 [17]): > 1000 nM; EC50 (Integrin alpha-V/beta-3 [18]): > 5 µM; IC50 (Integrin alpha-V/beta-3 [19]): > 5 µM; IC50 (Integrin alpha-4/beta-1 [20]): 9.8 nM; Activity (Integrin alpha-4/beta-1 [21]): Dose-dependent effect; Activity (Integrin alpha-4/beta-1 [22]): Active; IC50 (Integrin alpha-V/beta-6 [23]): > 1000 nM; IC50 (Integrin alpha-V/beta-3 [24]): > 1000 nM
